Compounds with a hit are over-represented: about 9.6% of the library has one in this group of screens.
BaF3 tox = parental Ba/F3 viability inhibition as JAK2V617F counter-screen; 220,000 tested, 1.1% active; inhibition, % at 5.6 µM; CellTiter-Glo ATP luminescence;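 active = inhibition above a per-campaign cutoff, the mean inhibition of all tested compounds plus 3 SD, cut at about 27% in these data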;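 also: 0% = DMSO wells and 100% = JAK Inhibitor I control wells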
Lmaj promast = reduces viability of Leishmania major promastigotes. resazurin fluorescence viability. inhibition, % at 10 µM. 200,000 tested, 9% active. AID 1063; in the data active = inhibition above about 50%;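 also: promastigotes grown with compound for 44 hours at 28 °C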
MT stabilizer = stabilizes microtubules in HeLa cells | % tubulin-high responders, % at 10 µM | 200,000 tested, 0.83% active | HeLa tubulin immunostaining HCS, 24 h; share of cells brighter than vehicle mean+2SD;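 active = plate Z-score above 3 for both tubulin-high and condensed-nucleus cell shares, with cell loss under 80%, at 10 µM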;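 also: anti alpha tubulin signal scored within the nucleus-defined area of each cell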
APP transl inh = APP translation inhibition | 190,000 tested, 0.82% active | AID 1285 | SH-SY5Y APP 5'UTR-luciferase reporter, luminescence | inhibition, % at 2 µM;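 active = inhibition above a set limit, derived from the sample mean plus 3 SD, cut at about 45% in these data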
bCat nuc transl = modulators of beta-catenin nuclear translocation; nuclear translocation activity, % at 5 µM; HeLa beta-catenin nuclear translocation, immunofluorescence imaging; 190,000 tested, 0.3% active;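 active = nuclear translocation activity above 50% at 5 µM, with a well cell count of 50 or more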;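 also: per-cell ratio of nuclear to cytoplasmic median beta-catenin stain intensity; plate controls were DMSO negative control for no effect and GSK-3 inhibitor IX positive control for full effect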
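Test system: human HeLa cell line; Doses: 5 µM primary, 0.02–20 µM confirmation; Incubation: 24 h compound exposure, 37°C; Detection: beta-catenin immunofluorescence imaging with DAPI; Read-out: beta-catenin nuclear/cytoplasmic ratio, % activation.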
Ba/F3 V617F tox = reduce viability of Ba/F3 cells dependent on JAK2V617F; 220,000 tested, 1.1% active; inhibition, % at 5.6 µM; Ba/F3 EpoR-JAK2V617F viability, ATP luminescence;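 active = inhibition above the campaign mean plus 3 SD over all tested compounds, cut at about 24% in these data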;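 also: cytokine-independent growth of Ba/F3 cells driven by EpoR plus mutant JAK2; 0% = DMSO-treated cells and 100% = JAK inhibitor I control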
Active calls of the source: *; · = no result shown.

SMILES	BaF3 tox	Lmaj promast	MT stabilizer	APP transl inh	bCat nuc transl	Ba/F3 V617F tox
COc1cc(/C=N/NC(=S)NCc2ccco2)cc(OC)c1OC	6	-1	3	0	1	0
Cc1ccc2nc(SCC(=O)NC3CCCc4ccccc43)[nH]c2c1 (centres undefined)	4	-2	9	-10	-2	-2
NS(=O)(=O)c1ccc(Nc2nc3ccccc3nc2NS(=O)(=O)c2cccc([N+](=O)[O-])c2)cc1	4	-5	2	21	1	-1
Cc1cccc(C)c1NC(=S)N1CC(C)OC(C)C1 (centres undefined)	-7	·	·	·	0	3
Cc1cc(N2CCN(C)CC2)nc2ccc(NC(=O)c3ccc(Br)o3)cc12	8	92*	21	-25	-6	2
O=C(NC1CC1)C1CCN(C2CCN(C(=O)CSc3ccccc3)CC2)CC1	1	·	·	·	0	4
CCOc1ccc(CN2CCN(Cc3nc4c(s3)CCCC4)CC2CCO)cc1 (centres undefined)	8	11	5	6	-1	2
COc1cc(NC(=O)C2CC(=O)NC3=C2C(=O)CCC3)c(OC)cc1Cl (centres undefined)	6	-1	3	-8	·	0
CCCc1cc(=O)[nH]c(SCC(=O)c2ccc(S(=O)(=O)N3CCCC3)cc2)n1	5	20	2	-6	-4	1
COc1ccc(Cn2c(O)c(C=Nc3ccccc3C(=O)O)c3ccccc3c2=O)cc1	-2	·	·	·	0	4
Cc1cc(Cl)cc(Br)c1OCCCCn1cncn1	3	93*	4	23	·	-2
CN1CCN(C(=O)CCc2ccc(S(=O)(=O)NC3CCCCC3)cc2)CC1	1	4	2	-25	5	1
Cc1ccc2[nH]c(-c3ccccc3)cc(=O)c2c1	81*	20	43*	91*	93*	86*
O=C(/C=C/c1ccccc1)N1CCC(N2CCC(C(=O)N3CCOCC3)CC2)CC1	2	51*	4	-6	1	3
O=C(Nc1cccc(F)c1)N1CCCC(CNS(=O)(=O)Cc2ccccc2)C1 (centres undefined)	4	92*	1	5	-1	-2
CCOC(=O)C1CCCN(CC(O)COc2ccc(OC)cc2C(C)(C)C)C1 (centres undefined)	0	40	2	-13	-2	-1
CC(C)Cc1nc2oc3c(NCCCN4CCOCC4)ncnc3c2c2c1CCC2	2	58*	2	-16	·	0
O=C1c2cccc3cccc(c23)C(=O)N1CCN1CCN(C(=S)Nc2ccccc2)CC1	5	95*	2	-2	0	1
CCOC(=O)c1c(C)nc2sc(C(=O)Nc3ccc(C(C)=O)cc3)c(N)c2c1-c1ccc(OC)cc1	7	95*	31	-10	15	3
CN(C)/N=C/C=C1\CC/C(=C\c2ccc(Br)cc2)C1=O	3	77*	1	2	-1	0
COc1ccc(CN2CCN(S(=O)(=O)c3ccc(F)cc3)CC2)cc1OC	4	4	3	4	-1	-1
O=C(NC1CCCCCC1)C(=S)NCc1ccccc1	0	-3	4	-28	0	0
O=C(O)C1=C[C@H](C2CC2)C[C@H](OCCCCO)O1	-4	-7	3	8	-2	-4
O=C(Nc1ccccc1)C1=C[C@@H](C2CCCCC2)C[C@@H](OCCCCO)O1	0	92*	5	-68	0	-1
Cn1c(=O)oc2cc(S(=O)(=O)N3CCN(c4ccc(F)cc4)CC3)ccc21	0	60*	3	16	-2	-2
SMILES	BaF3 tox	Lmaj promast	MT stabilizer	APP transl inh	bCat nuc transl	Ba/F3 V617F tox
COc1ccc(C(C)=O)cc1CSc1nc2ccccc2c(=O)n1-c1ccccc1C	8	78*	6	8	-1	1
O=C(OCC(=O)N1CCCCC1)c1cc(NS(=O)(=O)c2ccc(Cl)c([N+](=O)[O-])c2)ccc1O	1	1	5	-9	0	-3
COc1ccc2c(c1)Sc1ccccc1N2	12	100*	10	-10	-1	2
CC1(C)Cc2c(C#N)c(N3CCN(C(=O)c4ccco4)CC3)nc(Cc3ccccc3)c2CO1	2	90*	3	-7	2	-3
CCN(CC)C(=O)CSc1nnc(CSc2ncccn2)n1C	-8	·	·	·	-1	-1
CC1(C)CC(=O)C2=C(C1)Nc1cc3c(cc1C2c1ccc(F)cc1)OCO3 (centres undefined)	2	100*	4	-2	3	-3

Screening results as filed in PubChem.
